Measurements reported in ChEMBL document CHEMBL1157689, “Synthesis and anti-HIV evaluation of water-soluble calixarene-based bithiazolyl podands” (Bioorg Med Chem, 2010).

What was measured:
[1] = system: Human immunodeficiency virus 1; experiment: Antiviral activity against HIV1 3B infected in human MT4 cells assessed as protection from virus-induced cytopathogenicity by MTT assay; type: functional, organism-based; conditions: Human immunodeficiency virus 1, 3B
Summary of the method: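 HIV-1 IIIB replication in MT4 cells followed by virus-induced cytopathogenic effect. IC50 is the concentration protecting 50% of infected cells against cytopathogenicity. Values are averages of at least two or three separate experiments.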

[2] = Cytotoxicity against human MT4 cells by MTT assay; type: cell-based
Summary of the method: (§1)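 Uninfected CEM-SS, MT4 or PBMC cells exposed to compound, up to 100 μM for most compounds. CC50 is the concentration causing 50% death of uninfected cells. Values are averages of at least two or three separate experiments.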

[3] = Selectivity index, ratio of CC50 for human MT4 cells to IC50 for HIV1 3B infected in human MT4 cells; type: functional
Summary of the method: (§2)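 Selectivity index calculated as CC50/IC50 for each cell system: CEM-SS/HIV-1 LAI, MT4/HIV-1 IIIB, PBMC/HIV-1 Bal.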

[4] = Cytotoxicity against human CEM-SS cells by MTT assay; type: cell-based; summary of the method: as §1
[5] = Selectivity index, ratio of CC50 for human CEM-SS cells to IC50 for HIV1 LAI infected in human CEM-SS cells; type: functional; summary of the method: as §2
[6] = Cytotoxicity against human PBMC by MTT assay; type: cell-based; summary of the method: as §1
[7] = Selectivity index, ratio of CC50 for human PBMC to IC50 for HIV1 BaL infected in human PBMC; type: functional; summary of the method: as §2
[8] = system: Human immunodeficiency virus 1; experiment: Antiviral activity against HIV1 BaL infected in human PBMC assessed as inhibition of viral replication by reverse transcriptase activity measurement; conditions: Human immunodeficiency virus 1, BaL
[9] = system: Human immunodeficiency virus 1; experiment: Antiviral activity against HIV1 LAI infected in human CEM-SS cells assessed as inhibition of viral replication by reverse transcriptase activity measurement; conditions: Human immunodeficiency virus 1, LAI

| SMILES | IC50 [8] [µM] | IC50 [9] [µM] | IC50 [1] [µM] | CC50 [2] [µM] | Ratio CC50/IC50 [3] | CC50 [4] [µM] | Ratio CC50/IC50 [5] | CC50 [6] [µM] | Ratio CC50/IC50 [7] |
| --- | --- | --- | --- | --- | --- | --- | --- | --- | --- |
| O=S(=O)([O-])c1cc2c(O)c(c1)Cc1cc(S(=O)(=O)[O-])cc(c1O)Cc1cc(S(=O)(=O)[O-])cc(c1O)Cc1cc(S(=O)(=O)[O-])cc(c1O)C2.[Na+].[Na+].[Na+].[Na+] | 45 | 86 | 38 | > 100 | >2.6 | > 100 | >1.2 | > 100 | >2 |
| Cc1csc(-c2nc(COc3c4cc(CC(=O)[O-])cc3Cc3cc(CC(=O)[O-])cc(c3O)Cc3cc(CC(=O)[O-])cc(c3OCc3csc(-c5nc(C)cs5)n3)Cc3cc(CC(=O)[O-])cc(c3O)C4)cs2)n1.[Na+].[Na+].[Na+].[Na+] | 27.7 | 28 | 16.5 | > 1000 | >60 | > 1000 | >36 | 230 | 8.3 |
| Cc1csc(-c2nc(COc3c4cc(CP(=O)([O-])O)cc3Cc3cc(CP(=O)([O-])O)cc(c3O)Cc3cc(CP(=O)([O-])O)cc(c3OCc3csc(-c5nc(C)cs5)n3)Cc3cc(CP(=O)([O-])O)cc(c3O)C4)cs2)n1.[Na+].[Na+].[Na+].[Na+] | 57 | 15 | 14 | > 100 | >7 | > 100 | >6 | 92 | >1.7 |
| Cc1nc(-c2nc(COc3c4cc(CC(=O)[O-])cc3Cc3cc(CC(=O)[O-])cc(c3O)Cc3cc(CC(=O)[O-])cc(c3OCc3nc(-c5nc(C)c(C(=O)[O-])s5)sc3C(=O)[O-])Cc3cc(CC(=O)[O-])cc(c3O)C4)c(C(=O)[O-])s2)sc1C(=O)[O-].[Na+].[Na+].[Na+].[Na+].[Na+].[Na+].[Na+].[Na+] | > 37 | 5.3 | 14 | > 100 | >7 | > 100 | >26 | 37 | <1 |
| O=P([O-])(O)Cc1cc2c(O)c(c1)Cc1cc(CP(=O)([O-])O)cc(c1O)Cc1cc(CP(=O)([O-])O)cc(c1O)Cc1cc(CP(=O)([O-])O)cc(c1O)C2.[Na+].[Na+].[Na+].[Na+] | 70 | > 100 | > 100 | > 100 |  | > 100 |  | 78 | >1 |

Stronger by IC50 [8], values ahead:

| IC50 [8] [µM] | IC50 [9] [µM] | SMILES | IC50 [1] [µM] | CC50 [2] [µM] | Ratio CC50/IC50 [3] | CC50 [4] [µM] | Ratio CC50/IC50 [5] | CC50 [6] [µM] | Ratio CC50/IC50 [7] |
| --- | --- | --- | --- | --- | --- | --- | --- | --- | --- |
| 9.5 | 81 | O=C([O-])Cc1cc2c(O)c(c1)Cc1cc(CC(=O)[O-])cc(c1O)Cc1cc(CC(=O)[O-])cc(c1O)Cc1cc(CC(=O)[O-])cc(c1O)C2.[Na+].[Na+].[Na+].[Na+] | 44 | > 100 | >2.3 | > 100 | >1.2 | 100 | 10.5 |
| 0.0077 | 0.0051 | Cc1cn([C@H]2C[C@H](N=[N+]=[N-])[C@@H](CO)O2)c(=O)[nH]c1=O [ZIDOVUDINE] |  | > 100 |  | > 100 |  | 75 |  |
